Measurements from ChEMBL document CHEMBL4028840, “6-Nitro-2,3-dihydroimidazo[2,1-b][1,3]thiazoles: Facile synthesis and comparative appraisal against tuberculosis and neglected tropical diseases” (Bioorg Med Chem Lett, 2017).
pIC50: −log10 of the molar value. ≈ marks a conversion by molar mass, not a printed value.

Assays:
[1] = Cytotoxicity against human MRC5 SV2 cells after 72 hrs by resazurin dye based fluorescence assay; assay type: cell-based
Summary of the method: (§1)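 IC50 for growth inhibition of L. infantum, T. cruzi and T. brucei parasites, or for cytotoxicity toward human lung fibroblasts (MRC-5). Values are means of two or more independent experiments.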

[2] = test system: Mycobacterium tuberculosis; test: Anti-tubercular activity against Mycobacterium tuberculosis H37Rv ATCC 27294 after 7 days under aerobic condition by microplate alamar blue assay; assay type: functional
Summary of the method: (§2)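 M. tuberculosis H37Rv MIC measured in two assays: aerobic growth by MABA and hypoxic exposure by LORA. Each value is the mean of ≥2 independent determinations.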

[3] = test system: Trypanosoma brucei brucei; test: Anti-parasitic activity against Trypanosoma brucei brucei Squib-427 after 72 hrs by resazurin dye based fluorescence assay; assay type: functional; summary of the method: as §1
[4] = test system: Trypanosoma cruzi; test: Anti-parasitic activity against Trypanosoma cruzi Tulahuen CL2 infected in human MRC5 cells after 7 days by chlorophenol red […]-D-galactopyranoside dye based assay; assay type: functional, cell-based; summary of the method: as §1
[5] = test system: Mycobacterium tuberculosis; test: Anti-tubercular activity against Mycobacterium tuberculosis H37Rv ATCC 27294 after 10 days under hypoxic condition by low-oxygen recovery assay; assay type: functional; summary of the method: as §2
[6] = test system: Vero; test: Cytotoxicity against African green monkey Vero cells after 72 hrs by MTS/PMS assay; assay type: cell-based; conditions: Chlorocebus sabaeus
Summary of the method: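 VERO mammalian cells exposed for 72 h. Cytotoxicity IC50 comes from a single test.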

[7] = test system: Leishmania infantum; test: Anti-parasitic activity against Leishmania infantum MHOM/MA(BE)/67 amastigotes infected in mouse primary peritoneal macrophages after 5 days by giemsa staining based microscopic method; assay type: functional; summary of the method: as §1
[8] = Mycobacterium tuberculosis, H37Rv ATCC 27294, 168 h, read-out: MIC
[9] = Trypanosoma brucei, Squib-427, 72 h
[10] = Trypanosoma cruzi, Tulahuen CL2, MRC5, 168 h
[11] = Mycobacterium tuberculosis, H37Rv ATCC 27294, 240 h, read-out: MIC
[12] = Leishmania infantum, MHOM/MA(BE)/67, 120 h

Row | SMILES | pIC50 ([1]; Homo sapiens, MRC-5 SV2, 72 h) | MIC [2, 8] [µM] | pIC50 [3, 9] | pIC50 [4, 10] | MIC [5, 11] [µM] | pIC50 [6] | pIC50 [7, 12] | pIC50 [4] | MIC [2] [µM] | pIC50 [3] | MIC [5] [µM] | pIC50 ([1]; mrc5 sv2) | pIC50 [7]
1 | CC1(COc2ccc(Oc3ccccc3)cc2)Cn2cc([N+](=O)[O-])nc2O1 (configuration not stated) | < 4.19 | 0.79 (≈ 0.29 µg/mL) | 4.55 | 5.72 | 24 (≈ 8.82 µg/mL) | – | – | – | – | – | – | – | –
2 | O=[N+]([O-])c1cn2c(n1)SC(COc1ccc(Oc3ccccc3)cc1)C2 (configuration not stated) | 4.25 | > 128 | 4.96 | 5.80 | 29 (≈ 10.7 µg/mL) | < 3.89 | 4.25 | – | – | – | – | – | –
3 | CC1(COc2ccc(-c3ccc(F)cc3)cc2)Cn2cc([N+](=O)[O-])nc2S1 (configuration not stated) | < 4.19 | 0.21 (≈ 0.0809 µg/mL) | < 4.19 | 6.68 | > 64 | < 3.89 | < 4.19 | – | – | – | – | – | –
4 | CC1(COc2ccc(OC(F)(F)F)cc2)Cn2cc([N+](=O)[O-])nc2S1 (configuration not stated) | < 4.19 | 0.49 (≈ 0.184 µg/mL) | < 4.19 | 6.42 | 10 (≈ 3.75 µg/mL) | < 3.89 | < 4.19 | – | – | – | – | – | –
5 | CC1(CO)Cn2cc([N+](=O)[O-])nc2S1 (configuration not stated) | – | 10 (≈ 2.15 µg/mL) | – | – | > 128 | – | – | – | – | – | – | – | –
6 | CC1(COCc2ccc(-c3ccc(OC(F)(F)F)cc3)cc2)Cn2cc([N+](=O)[O-])nc2S1 (configuration not stated) | < 4.19 | 1.4 (≈ 0.652 µg/mL) | 5.55 | 6.85 | > 64 | – | 4.25 | – | – | – | – | – | –
7 | CC1(COCc2ccc(-c3ccc(C(F)(F)F)cc3)cc2)Cn2cc([N+](=O)[O-])nc2S1 (configuration not stated) | < 4.19 | 1.1 (≈ 0.494 µg/mL) | 5.96 | 7.40 | > 64 | – | 4.25 | – | – | – | – | – | –
8 | C[C@@]1(COCc2ccc(OC(F)(F)F)cc2)Cn2cc([N+](=O)[O-])nc2S1 | < 4.19 | 6.1 (≈ 2.38 µg/mL) | < 4.19 | 5.80 | 51 (≈ 19.9 µg/mL) | 4.28 | < 4.19 | – | – | – | – | – | –
9 | O=[N+]([O-])c1cn2c(n1)SC(COCc1ccc(OC(F)(F)F)cc1)C2 (configuration not stated) | < 4.19 | 4.4 (≈ 1.65 µg/mL) | < 4.19 | 6.06 | 15 (≈ 5.63 µg/mL) | < 3.89 | 4.19 | – | – | – | – | – | –
10 | CC1(COCc2ccc(Oc3ccccc3)cc2)Cn2c([N+](=O)[O-])cnc2S1 (configuration not stated) | < 4.19 | > 128 | 4.28 | 4.72 | > 128 | – | 4.26 | – | – | – | – | – | –
11 | CC1(COCc2ccc(-c3ccc(F)cc3)cc2)Cn2cc([N+](=O)[O-])nc2S1 (configuration not stated) | < 4.19 | 1.5 (≈ 0.599 µg/mL) | < 4.19 | 6.82 | > 64 | – | < 4.19 | – | – | – | – | – | –
12 | CC1(COc2ccc(Oc3ccccc3)cc2)Cn2cc([N+](=O)[O-])nc2S1 (configuration not stated) | < 4.19 | 0.76 (≈ 0.291 µg/mL) | < 4.19 | 6.85 | 5.3 (≈ 2.03 µg/mL) | < 3.89 | < 4.19 | – | – | – | – | – | –
13 | O=[N+]([O-])c1cn2c(n1)OC(COc1ccc(Oc3ccccc3)cc1)C2 (configuration not stated) | 4.72 | 0.96 (≈ 0.339 µg/mL) | < 4.19 | 5.51 | > 128 | < 3.89 | 5.47 | – | – | – | – | – | –
14 | CC1(COc2ccc(Oc3ccccc3)cc2)Cn2cc([N+](=O)[O-])nc2S1(=O)=O (configuration not stated) | 4.35 | > 128 | 5.42 | 6.34 | > 128 | < 3.89 | 4.26 | – | – | – | – | – | –
15 | CC1(COCc2ccc(OC(F)(F)F)cc2)Cn2c([N+](=O)[O-])cnc2S1 (configuration not stated) | 4.33 | 55 (≈ 21.4 µg/mL) | 4.66 | 5.14 | 59 (≈ 23 µg/mL) | 4.35 | < 4.19 | – | – | – | – | – | –
16 | O=[N+]([O-])c1cn2c(n1)SC(COc1ccc(OC(F)(F)F)cc1)C2 (configuration not stated) | < 4.19 | 4.5 (≈ 1.63 µg/mL) | < 4.19 | 6.07 | 8.2 (≈ 2.96 µg/mL) | < 3.89 | < 4.19 | – | – | – | – | – | –
17 | CC1(COCc2ccc(OC(F)(F)F)cc2)Cn2cc([N+](=O)[O-])nc2S1(=O)=O (configuration not stated) | < 4.19 | > 128 | < 4.19 | 6.01 | 21 (≈ 8.85 µg/mL) | – | < 4.19 | – | – | – | – | – | –
18 | CC1(COc2ccc(OC(F)(F)F)cc2)Cn2cc([N+](=O)[O-])nc2S1(=O)=O (configuration not stated) | < 4.19 | 14 (≈ 5.7 µg/mL) | < 4.19 | 5.74 | 15 (≈ 6.11 µg/mL) | < 3.89 | < 4.19 | – | – | – | – | – | –
19 | CC1(COCc2ccc(OC(F)(F)F)cc2)Cn2cc([N+](=O)[O-])nc2[S+]1[O-] (stereo in doubt; 18) | < 4.19 | – | < 4.19 | 5.80 | > 128 | – | < 4.19 | – | – | – | – | – | –
20 | CC1(COCc2ccc(OC(F)(F)F)cc2)Cn2cc([N+](=O)[O-])nc2[S+]1[O-] (stereo in doubt; 19) | – | > 128 | – | – | – | – | – | 5.52 | – | – | – | – | –
21 | CC1(COc2ccc(OC(F)(F)F)cc2)Cn2cc([N+](=O)[O-])nc2[S+]1[O-] (stereo in doubt; 38) | – | – | – | – | – | – | – | 5.77 | 26 (≈ 10.2 µg/mL) | 4.39 | 58 (≈ 22.7 µg/mL) | – | –
22 | CC1(COc2ccc(Oc3ccccc3)cc2)Cn2cc([N+](=O)[O-])nc2[S+]1[O-] (stereo in doubt; 39) | 4.28 | – | – | – | – | < 3.89 | 4.26 | 6.72 | – | 6.44 | >128 | – | –
23 | CC1(COc2ccc(Oc3ccccc3)cc2)Cn2cc([N+](=O)[O-])nc2[S+]1[O-] (stereo in doubt; 40) | – | > 128 | – | – | – | – | – | 6.12 | – | 6.01 | 25 (≈ 9.99 µg/mL) | 4.29 | 4.38
